Here are results for five compounds from ChEMBL document CHEMBL2176921, “Nitazoxanide Disrupts Membrane Potential and Intrabacterial pH Homeostasis of Mycobacterium tuberculosis” (ACS Med Chem Lett, 2011).

In series [1] the test system is Mycobacterium tuberculosis. Briefly: Antitubercular activity against Mycobacterium tuberculosis H37Rv assessed as disruption of membrane potential at 0.002 to 20 ug/ml after 20 mins at pH 5.5 by DiOC2-based spectrofluorimetric analysis. It is filed as functional, organism-based. The method in brief:
(§1)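 H37Rv grown to mid-log (OD580 ~0.6), resuspended to OD580 ~1.0 in 7H9 with 0.2% glycerol, 0.2% dextrose, 0.085% NaCl, 0.02% Tyloxapol at set pH (7.4, 5.5, 4.5; 5.5 also with 0.5 mM NaNO2). Compound added at 0.002–20 μg/mL final, then 15 μM DiOC2 for 20 min at room temperature, washed. Controls: CCCP 5 μM, rifampicin 0.4 μg/mL, DMSO. Red (488/610)/green (488/530) fluorescence ratio; triplicates, two experiments.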

In series [2] the test system is Mycobacterium tuberculosis H37Rv. Briefly: Drug uptake in Mycobacterium tuberculosis H37Rv at 1 to 10 fold MIC after 16 hrs by LC/MS analysis. It is filed as ADME, organism-based. Conditions: in vivo.
The test system of series [3] is Mycobacterium tuberculosis. Nature of the series: Antitubercular activity against Mycobacterium tuberculosis H37Rv expressing pH sensitive ratiometric GFP assessed as reduction of intrabacterial pH after 16 hrs at pH 7.5 by spectrofluorimetric analysis. It is filed as functional, organism-based. The method in brief:
(§2)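 H37Rv carrying pH-sensitive ratiometric GFP plasmid, grown to mid-log (OD580 ~0.6), diluted to OD580 ~0.3 in 7H9 at pH 7.5, 6.5 or 5.5, with or without 0.5 mM NaNO2. Compound or DMSO exposure 16 h. Fluorescence at excitation 395/emission 510 and excitation 475/emission 510; intrabacterial pH inferred from the ratio of the two readings.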

Series [4] concerns Mycobacterium tuberculosis. Briefly: Antitubercular activity against Mycobacterium tuberculosis H37Rv assessed as disruption of membrane potential after 20 mins at pH 7.4 by DiOC2-based spectrofluorimetric analysis. Format: functional, organism-based. Put shortly: as §1
The test system of series [5] is Mycobacterium tuberculosis. Briefly: Antitubercular activity against Mycobacterium tuberculosis H37Rv assessed as disruption of membrane potential at 0.002 to 20 ug/ml after 20 mins at pH 4.5 by DiOC2-based spectrofluorimetric analysis. It is filed as functional, organism-based. The method in brief: as §1
The test system of series [6] is Mycobacterium tuberculosis H37Rv. Nature of the series: Drug metabolism in Mycobacterium tuberculosis H37Rv assessed as tizoxanide formation at 1 to 10 fold MIC after 16 hrs by LC/MS analysis. Format: ADME, organism-based. The note with it: in vivo.
The subject of series [7] is Mycobacterium tuberculosis. Briefly: Antitubercular activity against Mycobacterium tuberculosis H37Rv. Format: functional.
Series [8] has as its system Mycobacterium tuberculosis. Briefly: Antitubercular activity against Mycobacterium tuberculosis H37Rv assessed as disruption of membrane potential at 0.4 ug/ml after 20 mins at pH 7.4 by DiOC2-based spectrofluorimetric analysis. It is filed as functional, organism-based. Put shortly: as §1
Series [9] has as its system Mycobacterium tuberculosis. Nature of the series: Antitubercular activity against Mycobacterium tuberculosis H37Rv assessed as disruption of membrane potential at 5 uM after 20 mins at pH 7.4 by DiOC2-based spectrofluorimetric analysis. It is filed as functional, organism-based. The method in brief:
as §1

Series [10] deals with Mycobacterium tuberculosis. Nature of the series: Antitubercular activity against Mycobacterium tuberculosis H37Rv expressing pH sensitive ratiometric GFP assessed as reduction of intrabacterial pH at 0.002 to 20 ug/ml after 16 hrs at pH 7.5 by spectrofluorimetric analysis. Format: functional, organism-based. The method in brief: as §2
Series [11] relates to Mycobacterium tuberculosis H37Rv. Briefly: Drug metabolism in Mycobacterium tuberculosis H37Rv assessed as [13C]acetylation at 1 to 10 fold MIC after 16 hrs by LC/MS analysis. The note with it: in vivo. It is filed as ADME, organism-based.

The structures appear in SMILES notation. Values after ≈ are worked out from the molar mass of the structure shown. Active and inactive are the calls of the source.

As for `CC(=O)Oc1ccccc1C(=O)Nc1ncc([N+](=O)[O-])s1` [NITAZOXANIDE], in [1], the result was Active. For the same compound, in series [2], the Drug uptake result is listed as “Active”. In addition, the Activity result in [3] and in series [4] was “Dose-dependent effect” each time. Besides, the result in [5] was inactive. The Drug metabolism result in [6] is reported as “Active”. This compound also showed a minimal inhibitory concentration (MIC) in [7] of 1 µg/mL (≈ 3.25 µM).

With `CO[C@H]1/C=C/O[C@@]2(C)Oc3c(C)c(O)c4c(O)c(c(/C=N/N5CCN(C)CC5)c(O)c4c3C2=O)NC(=O)/C(C)=C\C=C\[C@H](C)[C@H](O)[C@@H](C)[C@@H](O)[C@@H](C)[C@H](OC(C)=O)[C@@H]1C`, the result in series [8] was inactive.

As to `N#CC(C#N)=NNc1cccc(Cl)c1`, the outcome in series [9] was Active.

`O=C(Nc1ccc([N+](=O)[O-])cc1Cl)c1cc(Cl)ccc1O`: the outcome in series [1] and in series [10] was Active. The Activity result in series [4] is “Dose-dependent effect”. Also, the outcome in series [5] was inactive.

With `O=C(Nc1ncc([N+](=O)[O-])s1)c1ccccc1O` [TIZOXANIDE], in series [11], the Drug metabolism entry was “Not Active”.

For orientation: MIC means the smallest concentration in the dilution series that meets the test's criterion for growth inhibition. The low end stands for greater potency, the high end for weaker potency.
